The text below walks through data of ChEMBL document CHEMBL4513216, “Probing the Open Global Health Chemical Diversity Library for Multistage-Active Starting Points for Next-Generation Antimalarials” (ACS Infect Dis, 2020).

Structures are written as SMILES.

The data set can be described thus: Toxicity liver stage against HepG2, at 10uM. Type of data set: cell-based. The following applies: human, HepG2-A16-CD81EGFP cells; read-out: INHIBITION
On the set-up: test concentration 10 uM, cell line HepG2-A16-CD81EGFP. A digest of the protocol: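 Uninfected HepG2-A16-CD81EGFP cells, 3 × 10^3 per well, 1536-well, plated on prespotted compound at 10 μM final, parasite-free screening media added to match infected plates; puromycin 10 μM positive, DMSO 0.5% negative; run in parallel with 48 h PbLuc assay at 37 °C, 5% CO2; viability by CellTiter-Glo luminescence, normalized to controls.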
In the case of `CNC(=O)c1cc(C)ccc1NCc1cn2cc(C)ccc2n1`, the cytotoxicity at 10 µM was 8.45%.

In the case of `COCC(c1cccc(C(F)(F)F)c1)N(C)C(=O)c1ccncc1` (configuration not stated), the cytotoxicity at 10 µM was -14.6%.

For the molecule `COc1nc2c(cc1C(=O)NCCc1nc(C)c(C(=O)O)s1)CCC2`, the cytotoxicity at 10 µM came to 13.3%.

Regarding `N#Cc1ccc(CN2CCN(c3cncc(Cl)n3)CC2=O)cc1`, the cytotoxicity at 10 µM amounted to 7.55%.

Turning to `Cn1nc2c(cc1=O)CN(CC(=O)Nc1ccc(Cl)cn1)CC2`, the cytotoxicity at 10 µM is 0.874%.

On to `O=C(c1cnc(-c2ccccc2)nc1)N1CCOC2(CCCC2)C1`, for which the cytotoxicity at 10 µM is -1.39%.

As for `CN(C)CCOC[C@H]1CC[C@H]2[C@H](CCN2C(=O)c2ccoc2)O1`, the cytotoxicity at 10 µM was -81.5%.

In the case of `Cn1nc(C2CCCC2)c(-c2ccc3c(c2)OCO3)c1N`, the cytotoxicity at 10 µM was -51.5%.

On to `CC(=O)N1[C@H](Cn2cncn2)C[C@@H]2CN(Cc3nccs3)CC[C@@H]21`, for which the cytotoxicity at 10 µM is 10%.

Regarding `Brc1cccc(-c2noc(CN3CCOCC3)n2)c1`, the cytotoxicity at 10 µM is -15.2%.

In the case of `O=C(c1cnc2ccccn12)N1CCCC(c2ccn[nH]2)C1` (configuration not stated), the cytotoxicity at 10 µM is -5.28%.

As to `Cc1cnn(CC2CCCN2C(=O)c2cnc(-c3ccco3)s2)c1` (configuration not stated), the cytotoxicity at 10 µM was -7.43%.

On to `Cc1cc(CC(C)NC2CCSCC2)[nH]n1` (configuration not stated), for which the cytotoxicity at 10 µM worked out at 1.08%.

As for `CN1CC(=O)N(c2ccccc2)CC12CCN(C(=O)c1ccnnc1)C2` (configuration not stated), the cytotoxicity at 10 µM was found to be 3.39%.

As to `CCC(=O)N1CCN(C(=O)CCn2cccn2)CC1`, the cytotoxicity at 10 µM was -2.6%.

`O=C(c1cnc(-c2cccs2)s1)N1CCCN2CCCC2C1` (configuration not stated): the cytotoxicity at 10 µM is -13.9%.

In the case of `CCN1CCC(CNC(=O)Nc2cc(C)on2)C1` (configuration not stated), the cytotoxicity at 10 µM was -7.33%.

For the molecule `O=C1N(CC2CC2)CCC12CCN(Cc1ccoc1)CC2`, the cytotoxicity at 10 µM was -0.302%.

As for `Cc1cccc(COC[C@H]2CC[C@H]3[C@H](CCN3C(=O)CC3CC3)O2)n1`, the cytotoxicity at 10 µM is -4.66%.

Turning to `COc1cccc(N2CCN(C(=O)C(O)CC(C)C)CC2=O)c1` (configuration not stated), the cytotoxicity at 10 µM is -14.7%.

In the case of `CNS(=O)(=O)CCCN(C)Cc1cc(C)ccc1OC`, the cytotoxicity at 10 µM is -61%.

As to `CNC(=O)C1Cn2ccnc2C2(CCN(Cc3csc(C)n3)CC2)O1` (configuration not stated), the cytotoxicity at 10 µM was -151%.

In the case of `CC(C)NC(=O)CN(C)C(=O)c1c(Br)c2ccccc2n1C`, the cytotoxicity at 10 µM turned out to be 4.61%.

For `CC(C)NC(=O)c1nc(Cn2c(C(F)(F)F)nc3ccccc32)no1`, the cytotoxicity at 10 µM worked out at 20.7%.

As for `CC(C)CN1C[C@@H]2C(=O)N(C)C3(CCN(C(=O)C(C)C)CC3)[C@@H]2C1`, the cytotoxicity at 10 µM turned out to be 6.88%.

With `Cc1ccccc1C1(CNC(=O)NC(C)c2nncn2C)CC1` (configuration not stated), the cytotoxicity at 10 µM is -5.59%.

Take `CCOc1cc(CN2CCCC2)ccc1Oc1cccc(C#N)n1`: the cytotoxicity at 10 µM was -1.83%.

For the molecule `O=C(CN1CCCC(c2ccn[nH]2)C1)N1CCCc2ccccc21` (configuration not stated), the cytotoxicity at 10 µM is -3.41%.

With `Cc1c(C(=O)NCC2CCN(C)C2)n(C)c2c(C)cccc12` (configuration not stated), the cytotoxicity at 10 µM came to 10.1%.

`NC(=O)c1c[nH]nc1NC(=O)c1cccc(Cl)c1`: the cytotoxicity at 10 µM is -2.39%.

For the molecule `CCN(CC)CCCNC(=O)c1nn(CC)cc1Cl`, the cytotoxicity at 10 µM worked out at 10.8%.

On to `CC(C)N1CCN(C)CC1c1nnc2ccc(C(=O)N3CCCC3)cn12` (configuration not stated), for which the cytotoxicity at 10 µM was -145%.

With `CCN1CCN(S(=O)(=O)c2cc(C)c(Cl)cc2Cl)CC1`, the cytotoxicity at 10 µM is -2.67%.

`Cc1ccc(CC(=O)NCCCNS(C)(=O)=O)cc1`: the cytotoxicity at 10 µM was 3.1%.

With `O=C(c1cc(Cn2ccc3ccccc32)[nH]n1)N1CCCCC1CO` (configuration not stated), the cytotoxicity at 10 µM turned out to be 6.03%.

As to `Cc1nn(C)c(C)c1C1CCCN1Cc1nc(-c2cccs2)no1` (configuration not stated), the cytotoxicity at 10 µM was -9.43%.

`Cc1cccc2nc(CNC(=O)N3CCC(N4CC=CC4)C3)cn12` (configuration not stated): the cytotoxicity at 10 µM was determined as 5.88%.

Consider `Cc1cc(C(=O)N2CCCC(C)C2)ccc1NCc1nc(C(C)C)no1` (configuration not stated), for which the cytotoxicity at 10 µM was -9.84%.

`COc1ccc(CN2CCN(C(=O)c3ccc(C)n3C)CC2)cc1`: the cytotoxicity at 10 µM was -0.0113%.

Consider `Cc1nc(CN2CCN(C)C(=O)C23CCN(C(C)C)CC3)cs1`, for which the cytotoxicity at 10 µM was 2.33%.

With `CCN(C(=O)Cn1cc(NC(=O)C(C)(C)C)cn1)c1ccccc1`, the cytotoxicity at 10 µM was determined as 3.49%.

Consider `Cc1ccc2ncn(C(C)Cn3cccn3)c(=O)c2c1` (configuration not stated), for which the cytotoxicity at 10 µM came to 4.4%.

With `Cn1cnc(S(=O)(=O)Nc2cc(C(N)=O)ccc2Cl)c1`, the cytotoxicity at 10 µM amounted to 3.86%.

In the case of `CNS(=O)(=O)CC(=O)N(C1CC1)C1Cc2ccccc2C1`, the cytotoxicity at 10 µM was determined as 3.45%.

Turning to `OC1(CNCCc2csc(-c3ncccn3)n2)CCNC1` (configuration not stated), the cytotoxicity at 10 µM was -8.44%.

Consider `CCOCC1CN(C(=O)N(C)C)Cc2nn(C)cc21` (configuration not stated), for which the cytotoxicity at 10 µM was -11.9%.

For the molecule `CCc1ccc(C(=O)N2CCN(Cc3ccc(F)cc3)CC2)s1`, the cytotoxicity at 10 µM came out at 13.4%.

Regarding `C=C(C)COc1cccc(C(=O)N(C)C(C)c2ccncn2)c1` (configuration not stated), the cytotoxicity at 10 µM was -50%.

Regarding `OC1(CN2CCCC2)COCCN(c2noc(-c3ccccc3)n2)C1` (configuration not stated), the cytotoxicity at 10 µM stood at 0.726%.

As to `CC(=O)Nc1nc(-c2ccccc2)c[nH]1`, the cytotoxicity at 10 µM is -1%.

`CC(=O)N(Cc1noc(C)n1)C1CCN(Cc2cccc(C#N)c2)C1` (configuration not stated): the cytotoxicity at 10 µM is -0.645%.

Turning to `CCN(CC)C1(Cc2cc(-c3ccccn3)on2)COC1`, the cytotoxicity at 10 µM is 1.41%.

In the case of `O=C(O)c1cc(-c2ccncc2)cc(S(=O)(=O)N2CCCCCC2)c1`, the cytotoxicity at 10 µM is 2.05%.

For `Fc1cnc(N2CCCn3c(nnc3Cn3cccn3)C2)nc1`, the cytotoxicity at 10 µM is 4.53%.

As for `CN(CCO)C[C@@H]1CN(C(=O)c2cccc(OC(F)F)c2)C[C@@H]1CO`, the cytotoxicity at 10 µM is -0.185%.

With `c1cncc(CN(CCCn2ccnc2)CC2CCOC2)c1` (configuration not stated), the cytotoxicity at 10 µM is 1.79%.

Regarding `Cc1cnn(C2CCCN(C(=O)c3cc(C)sc3C)C2)c1` (configuration not stated), the cytotoxicity at 10 µM is -1.4%.

Turning to `COCC1CN(C(=O)c2ccccn2)Cc2nccn2C1` (configuration not stated), the cytotoxicity at 10 µM came to 8.62%.

For `O=c1c2ccccc2cnn1Cc1cncn1C1CC1`, the cytotoxicity at 10 µM turned out to be 3.72%.

On to `OC1CCN(c2ccc(CNc3nc4ccccc4s3)cc2F)CC1`, for which the cytotoxicity at 10 µM was determined as 1.71%.

For `O=C(O)[C@]12CCCN(CC3CCOC3)C[C@H]1CN(c1ncccn1)C2` (some centres not stated), the cytotoxicity at 10 µM was -104%.

In the case of `Cc1nc2ccccc2nc1CN1CCCC1c1c(C)nn(C)c1C` (configuration not stated), the cytotoxicity at 10 µM was -1.78%.

In the case of `CC[C@@]1(O)CCN(Cc2cc(C3CCCCC3)no2)C[C@H]1O`, the cytotoxicity at 10 µM is -4.18%.

On to `Cn1c(CO)nnc1CC1CCN(Cc2ccc(C#N)cc2)CC1`, for which the cytotoxicity at 10 µM was determined as 4.98%.

For `C=C(C)CN(CC)Cc1nc(C2CC2)no1`, the cytotoxicity at 10 µM is -7.51%.

Regarding `COc1ccc(CN2C[C@@H]3CN(S(=O)(=O)C4CC4)C[C@@H]3C2=O)cc1`, the cytotoxicity at 10 µM was -4.01%.

With `CS(=O)(=O)N1CC[C@@H]2[C@@H]1CCN2Cc1ccc2c(c1)OCO2`, the cytotoxicity at 10 µM is -5.96%.

With `CCC(Nc1nccc(C2CCCC2)n1)c1ncccc1C` (configuration not stated), the cytotoxicity at 10 µM was -130%.

On to `COCC1CN(CC2CC2)Cc2ncn(CC3CC3)c21` (configuration not stated), for which the cytotoxicity at 10 µM came out at 4.42%.

Take `c1cnc(N2CC[C@@H](N3CCOCC3)[C@@H]2Cc2ccncc2)nc1`: the cytotoxicity at 10 µM was 2.9%.

Turning to `CCc1ccc(CN2CCC3(CC(C(=O)NCC(C)C)=NO3)C2)o1` (configuration not stated), the cytotoxicity at 10 µM is 6.46%.

As to `COC(=O)[C@@H]1CN(S(=O)(=O)c2ccccc2)CCN1S(C)(=O)=O`, the cytotoxicity at 10 µM amounted to 0.471%.

As to `CCC(C)C(=O)N(CC(=O)OC)c1cccc(C)n1` (configuration not stated), the cytotoxicity at 10 µM was -4.31%.

For `CCC(CC)C(O)CNC(=O)Nc1cc(C)nn1C` (configuration not stated), the cytotoxicity at 10 µM was -11%.

As to `CCc1nnc2n1CCN(Cc1noc(-c3cccc(C)c3)n1)C2`, the cytotoxicity at 10 µM was 12%.

For the molecule `O=C1CC[C@H]2[C@H](CCN2C(=O)N2CCCC2)N1Cc1ccncc1`, the cytotoxicity at 10 µM is -2.04%.

For the molecule `CNCc1n[nH]c(=O)n1-c1ccccc1Oc1ccccc1`, the cytotoxicity at 10 µM was -4.88%.

With `Cc1nc(CSc2ccc(C(F)(F)F)cn2)no1`, the cytotoxicity at 10 µM was -3.38%.

As for `COC(=O)C(C)NCc1ccc2[nH]c(C)c(C)c2c1` (configuration not stated), the cytotoxicity at 10 µM is 2.4%.

Consider `O=C1N(c2cccnc2)CCC12CCCN(Cc1ccoc1)C2` (configuration not stated), for which the cytotoxicity at 10 µM is -1.6%.

Take `CCc1ncnc2c1CCN(Cc1ccc(OC)cc1)CC2`: the cytotoxicity at 10 µM was -0.00161%.

For the molecule `COCC(=O)NCC1Cn2nnc(-c3ccoc3)c2CO1` (configuration not stated), the cytotoxicity at 10 µM was determined as 17%.

On to `COCc1cc(CNCc2c(C)n(CC(C)C)c3ccccc23)n[nH]1`, for which the cytotoxicity at 10 µM was 12%.

On to `Cc1cc(CNc2ccc(C(=O)N3CCCC(C)C3)cc2C)no1` (configuration not stated), for which the cytotoxicity at 10 µM was -3.92%.

Take `COc1cc(C(C)=O)ccc1SCC(=O)Nc1cccc(C)n1`: the cytotoxicity at 10 µM came out at 15.1%.

With `NCC1(c2cccc(C(F)(F)F)c2)CC1`, the cytotoxicity at 10 µM is -11.2%.

On to `COCC(=O)N[C@H](C)c1onc(-c2ccc(OC)cc2)c1C(=O)O`, for which the cytotoxicity at 10 µM turned out to be 4.82%.

As for `CCN1CCN(C(=O)Cn2ncc3c2c(C)nn3C(C)C)CC1`, the cytotoxicity at 10 µM stood at 6.5%.

For `CN1C[C@H]2CNC[C@@]2(C(=O)N2CCN(c3ncccc3C#N)CC2)C1`, the cytotoxicity at 10 µM came to 2.12%.

For the molecule `Cc1noc(C)c1C(C)C(=O)N1CCCN(C)c2ccc(Cl)cc21` (configuration not stated), the cytotoxicity at 10 µM came to 3.89%.

For `Cc1csc(C2CCCCN2C(=O)CN(C)C(C)C)n1` (configuration not stated), the cytotoxicity at 10 µM was -3.62%.

For the molecule `CCOCCSc1nnc(Cc2ccccc2F)o1`, the cytotoxicity at 10 µM was 8.45%.

Regarding `CCCS(=O)(=O)CCN1CCN(C(C#N)c2ccccc2)CC1` (configuration not stated), the cytotoxicity at 10 µM is -5.02%.

Turning to `CN(Cc1ccco1)[C@@H]1CN(Cc2ccoc2)C[C@@H]2CCCO[C@@H]21`, the cytotoxicity at 10 µM is -1.6%.

Regarding `CCS(=O)(=O)c1ncc(CN(C)CCc2ccccn2)n1CCOC`, the cytotoxicity at 10 µM is -3.98%.

Consider `COCCNC(=O)c1sc(Nc2ccc(Cl)cn2)nc1C`, for which the cytotoxicity at 10 µM was 32.4%.

Regarding `COCCN(C/C=C/c1ccccc1)Cc1nccs1`, the cytotoxicity at 10 µM was found to be 42.8%.
